Data: ChEMBL document CHEMBL3877264, “Quinolidene-rhodanine conjugates: Facile synthesis and biological evaluation” (Eur J Med Chem, 2017)
In brackets after ≈: the same amount, converted by molar mass.

Key:
Format in all cases: functional
Pseudomonas fluorescens [1] = assay: Growth inhibition of Pseudomonas fluorescens NCIM 2036 at 10 ug/ml measured after 8 hrs relative to control; details: NCIM 2036, 8 h, read-out: GI
In short: (§1)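 Bacteria grown in LB at 37 °C and 180 rpm to OD 1. Compounds added to wells, then 0.1% inoculum of 1 OD culture (620 nm). Growth read as OD at 620 nm after 8 h for gram-negative and after 12 h for gram-positive strains.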

Aspergillus niger = assay: Antifungal activity against Aspergillus niger NCIM 1196 by standard agar method
In short: (§2)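 MICs determined by standard agar method; DMSO as solvent control.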

Bacillus subtilis [2] = assay: Antibacterial activity against Bacillus subtilis NCIM 2079 measured after 12 hrs; details: NCIM 2079, 12 h; in short: as §1
Escherichia coli [3] = assay: Growth inhibition of Escherichia coli NCIM 2688 at 10 ug/ml measured after 8 hrs relative to control; details: NCIM 2688, 8 h, read-out: GI; in short: as §1
Escherichia coli [4] = assay: Growth inhibition of Escherichia coli NCIM 2688 at 30 ug/ml measured after 8 hrs relative to control; details: NCIM 2688, 8 h, read-out: GI; in short: as §1
Staphylococcus aureus [5] = assay: Antibacterial activity against of Staphylococcus aureus NCIM 2010 measured after 12 hrs; details: NCIM 2010, 12 h; in short: as §1
[6] = test system: Mycobacterium tuberculosis; assay: Growth inhibition of Mycobacterium bovis BCG ATCC 35743 at dormant stage measured after 12 days by nitrate reductase dye based two fold dilution method; details: BCG str. ATCC 35743, 288 h
In short: (§3)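 M. bovis BCG was grown in Dubos medium and assayed in Mycobacterium pheli minimal medium (pH 6.6), with compounds from DMSO stocks. Incubation lasted 8 days for active and 12 days for dormant cultures. Viability was read by nitrate reductase at 540 nm against cell-free blanks, with vehicle set as 100% growth. Primary screen was at 30, 10 and 3 µg/ml, in triplicate, mean ± SD. MIC was taken from dose-response curves.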

[7] = test system: Mycobacterium tuberculosis; assay: Growth inhibition of Mycobacterium bovis BCG ATCC 35743 at dormant stage at 10 ug/ml measured after 12 days by nitrate reductase dye based two fold dilution method relative to control; details: BCG str. ATCC 35743, 288 h, read-out: GI; in short: as §3
Staphylococcus aureus [8] = assay: Growth inhibition of Staphylococcus aureus NCIM 2010 at 10 ug/ml measured after 12 hrs relative to control; details: NCIM 2010, 12 h, read-out: GI; in short: as §1
Pseudomonas fluorescens [9] = assay: Growth inhibition of Pseudomonas fluorescens NCIM 2036 at 30 ug/ml measured after 8 hrs relative to control; details: NCIM 2036, 8 h, read-out: GI; in short: as §1
Pseudomonas fluorescens [10] = assay: Growth inhibition of Pseudomonas fluorescens NCIM 2036 at 3 ug/ml measured after 8 hrs relative to control; details: NCIM 2036, 8 h, read-out: GI; in short: as §1
Escherichia coli [11] = assay: Growth inhibition of Escherichia coli NCIM 2688 at 3 ug/ml measured after 8 hrs relative to control; details: NCIM 2688, 8 h, read-out: GI; in short: as §1
[12] = test system: Mycobacterium tuberculosis; assay: Growth inhibition of Mycobacterium bovis BCG ATCC 35743 at dormant stage at 30 ug/ml measured after 12 days by nitrate reductase dye based two fold dilution method relative to control; details: BCG str. ATCC 35743, 288 h, read-out: GI; in short: as §3
[13] = test system: Mycobacterium tuberculosis; assay: Growth inhibition of Mycobacterium tuberculosis H37Ra ATCC 25177 at active stage measured after 8 days by XTT dye based two fold dilution method; details: H37Ra ATCC 25177, 192 h
In short: (§4)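 MTB H37Ra was grown in Dubos medium, then exposed in Mycobacterium pheli minimal medium (pH 6.6) to compounds dissolved in DMSO. The assay ended on day 8 (active) or day 12 (dormant). Viable cells were measured by XTT reduction menadione assay at 470 nm, blank-corrected, relative to vehicle control. Triplicates were expressed as mean ± SD. MIC came from dose-response curves.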

Staphylococcus aureus [14] = assay: Growth inhibition of Staphylococcus aureus NCIM 2010 at 3 ug/ml measured after 12 hrs relative to control; details: NCIM 2010, 12 h, read-out: GI; in short: as §1
[15] = test system: Mycobacterium tuberculosis; assay: Growth inhibition of Mycobacterium tuberculosis H37Ra ATCC 25177 at dormant stage measured after 12 days by XTT dye based two fold dilution method; details: H37Ra ATCC 25177, 288 h; in short: as §4
[16] = test system: Mycobacterium tuberculosis; assay: Growth inhibition of Mycobacterium bovis BCG ATCC 35743 at active stage measured after 8 days by nitrate reductase dye based two fold dilution method; details: BCG str. ATCC 35743, 192 h; in short: as §3
Pseudomonas fluorescens [17] = assay: Antibacterial activity against Pseudomonas fluorescens NCIM 2036 measured after 8 hrs; details: NCIM 2036, 8 h; in short: as §1
Aspergillus flavus = assay: Antifungal activity against Aspergillus flavus NCIM 539 by standard agar method; in short: as §2
Staphylococcus aureus [18] = assay: Growth inhibition of Staphylococcus aureus NCIM 2010 at 30 ug/ml measured after 12 hrs relative to control; details: NCIM 2010, 12 h, read-out: GI; in short: as §1
Bacillus subtilis [19] = assay: Growth inhibition of Bacillus subtilis NCIM 2079 at 3 ug/ml measured after 12 hrs relative to control; details: NCIM 2079, 12 h, read-out: GI; in short: as §1
Escherichia coli [20] = assay: Antibacterial activity against Escherichia coli NCIM 2688 measured after 8 hrs; details: NCIM 2688, 8 h; in short: as §1
Bacillus subtilis [21] = assay: Growth inhibition of Bacillus subtilis NCIM 2079 at 10 ug/ml measured after 12 hrs relative to control; details: NCIM 2079, 12 h, read-out: GI; in short: as §1
Bacillus subtilis [22] = assay: Growth inhibition of Bacillus subtilis NCIM 2079 at 30 ug/ml measured after 12 hrs relative to control; details: NCIM 2079, 12 h, read-out: GI; in short: as §1
[23] = Antifungal activity against Fusarium oxysporum NCIM 1332 by standard agar method; in short: as §2
[24] = test system: Mycobacterium tuberculosis; assay: Growth inhibition of Mycobacterium bovis BCG ATCC 35743 at dormant stage at 3 ug/ml measured after 12 days by nitrate reductase dye based two fold dilution method relative to control; details: BCG str. ATCC 35743, 288 h, read-out: GI; in short: as §3
[25] = Antifungal activity against Cryptococcus neoformans NCIM 576 by standard agar method; in short: as §2
Candida albicans = assay: Antifungal activity against Candida albicans NCIM 3471 by standard agar method; in short: as §2

| Compound | inhibition of growth at 10 µg/mL (Pseudomonas fluorescens [1]) [%] | MIC (Bacillus subtilis [2]) [µg/mL] | inhibition of growth at 10 µg/mL (Escherichia coli [3]) [%] | inhibition of growth at 30 µg/mL (Escherichia coli [4]) [%] | MIC (Staphylococcus aureus [5]) [µg/mL] | IC50 [6] [µg/mL] | IC90 [6] [µg/mL] | inhibition of growth at 10 µg/mL [7] [%] | inhibition of growth at 10 µg/mL (Staphylococcus aureus [8]) [%] | inhibition of growth at 30 µg/mL (Pseudomonas fluorescens [9]) [%] | inhibition of growth at 3 µg/mL (Pseudomonas fluorescens [10]) [%] | inhibition of growth at 3 µg/mL (Escherichia coli [11]) [%] | inhibition of growth at 30 µg/mL [12] [%] | IC50 [13] [µg/mL] | IC90 [13] [µg/mL] | inhibition of growth at 3 µg/mL (Staphylococcus aureus [14]) [%] | IC50 [15] [µg/mL] | IC90 [15] [µg/mL] | MIC (Pseudomonas fluorescens [17]) [µg/mL] | MIC (Escherichia coli [20]) [µg/mL] | further results |
| --- | --- | --- | --- | --- | --- | --- | --- | --- | --- | --- | --- | --- | --- | --- | --- | --- | --- | --- | --- | --- | --- |
| CCOc1ccc2nc(Cl)c(/C=C3\SC(=S)N(CC(=O)O)C3=O)cc2c1 | 24.4 | > 30 | 18.5 | 71.9 | > 30 | > 30 | > 30 | 24.8 | -13.4 | 4.87 | -5.49 | 5.91 | 9.17 | > 30 | > 30 | 2.94 | > 30 | > 30 | > 30 | > 30 | MIC (Aspergillus niger): 125 µg/mL (≈ 306 µM); IC50 [16]: > 30 µg/mL; IC90 [16]: > 30 µg/mL; MIC (Aspergillus flavus): 100 µg/mL (≈ 245 µM); inhibition of growth at 30 µg/mL (Staphylococcus aureus [18]): -9.57%; inhibition of growth at 3 µg/mL (Bacillus subtilis [19]): -12.7%; inhibition of growth at 10 µg/mL (Bacillus subtilis [21]): -0.253%; inhibition of growth at 30 µg/mL (Bacillus subtilis [22]): -2.41%; MIC [23]: 150 µg/mL (≈ 367 µM); inhibition of growth at 3 µg/mL [24]: 26.3% |
| O=C(O)CCN1C(=O)/C(=C/c2cc3cc(Cl)ccc3nc2Cl)SC1=S | 6.58 | > 30 | 27.1 | 37.3 | > 30 | > 30 | > 30 | 25.7 | -36.7 | -10 | 3.17 | 20.6 | 56.5 | > 30 | > 30 | -7.27 | > 30 | > 30 | > 30 | > 30 | MIC [25]: 150 µg/mL (≈ 363 µM); MIC (Aspergillus niger): 200 µg/mL (≈ 484 µM); MIC (Candida albicans): 200 µg/mL (≈ 484 µM); IC50 [16]: > 30 µg/mL; IC90 [16]: > 30 µg/mL; MIC (Aspergillus flavus): 100 µg/mL (≈ 242 µM); inhibition of growth at 30 µg/mL (Staphylococcus aureus [18]): -65.7%; inhibition of growth at 3 µg/mL (Bacillus subtilis [19]): 1.91%; inhibition of growth at 10 µg/mL (Bacillus subtilis [21]): -1.12%; inhibition of growth at 30 µg/mL (Bacillus subtilis [22]): 0.333%; inhibition of growth at 3 µg/mL [24]: 13.7% |
| COc1ccc2cc(/C=C3\SC(=S)N(CCC(=O)O)C3=O)c(Cl)nc2c1 | -3.31 | > 30 | 13.7 | 6.84 | > 30 | > 30 | > 30 | 16.9 | -12.1 | -33.9 | -62.2 | 2.29 | 11.3 | > 30 | > 30 | -13 | > 30 | > 30 | > 30 | > 30 | MIC [25]: 150 µg/mL (≈ 367 µM); MIC (Aspergillus niger): 200 µg/mL (≈ 489 µM); MIC (Candida albicans): 150 µg/mL (≈ 367 µM); IC50 [16]: > 30 µg/mL; IC90 [16]: > 30 µg/mL; MIC (Aspergillus flavus): 100 µg/mL (≈ 245 µM); inhibition of growth at 30 µg/mL (Staphylococcus aureus [18]): -17.3%; inhibition of growth at 3 µg/mL (Bacillus subtilis [19]): -3.95%; inhibition of growth at 10 µg/mL (Bacillus subtilis [21]): -0.582%; inhibition of growth at 30 µg/mL (Bacillus subtilis [22]): 0.458%; inhibition of growth at 3 µg/mL [24]: 14.1% |
| NC[C@H]1O[C@H](O[C@H]2[C@H](O)[C@@H](O[C@H]3O[C@H](CO)[C@@H](O)[C@H](N)[C@H]3O)[C@H](N)C[C@@H]2N)[C@H](O)[C@@H](O)[C@@H]1O [KANAMYCIN] |  | 0.25 (≈ 0.516 µM) |  |  | 16 (≈ 33 µM) |  |  |  |  |  |  |  |  |  |  |  |  |  | 0.012 (≈ 0.0248 µM) | 0.67 (≈ 1.38 µM) |  |
| COc1ccc2nc(Cl)c(/C=C3\SC(=S)N(CC(=O)O)C3=O)cc2c1 | 0.664 | > 30 | -19.5 | -50.9 | > 30 | > 30 | > 30 | 27.3 | -25.4 | -6.43 | -4.12 | -23.7 | 32 | > 30 | > 30 | -29.3 | > 30 | > 30 | > 30 | > 30 | MIC [25]: 150 µg/mL (≈ 380 µM); MIC (Candida albicans): 150 µg/mL (≈ 380 µM); IC50 [16]: > 30 µg/mL; IC90 [16]: > 30 µg/mL; MIC (Aspergillus flavus): 200 µg/mL (≈ 507 µM); inhibition of growth at 30 µg/mL (Staphylococcus aureus [18]): -35.7%; inhibition of growth at 3 µg/mL (Bacillus subtilis [19]): -37%; inhibition of growth at 10 µg/mL (Bacillus subtilis [21]): -37.3%; inhibition of growth at 30 µg/mL (Bacillus subtilis [22]): -33.3%; MIC [23]: 125 µg/mL (≈ 317 µM); inhibition of growth at 3 µg/mL [24]: 6.02% |
| CC1(C)S[C@@H]2[C@H](NC(=O)[C@H](N)c3ccccc3)C(=O)N2[C@H]1C(=O)O [AMPICILLIN] |  | 5.89 (≈ 16.9 µM) |  |  | 0.12 (≈ 0.343 µM) |  |  |  |  |  |  |  |  |  |  |  |  |  | 2.83 (≈ 8.1 µM) | 0.41 (≈ 1.17 µM) |  |
